Results reported in ChEMBL document CHEMBL4422635, “Structure-Based Discovery of a Subtype-Selective Inhibitor Targeting a Transient Receptor Potential Vanilloid Channel” (J Med Chem, 2019).
Positions count from the first letter of the chain named. The source made the active and inactive calls. No cut-off for these calls is given here.

Key:
[1] = system: T1, Transient receptor potential cation channel subfamily V member 2 (Mus musculus), Q9WTR1 [F467S]; experiment: Antagonist activity at mouse TRPV2 F467S mutant expressed in HEK293T cells assessed as inhibition of 2-APB evoked currents at -60 mV holding potential by whole-cell patch clamp assay; format: cell-based
T1 sequence (whole entry): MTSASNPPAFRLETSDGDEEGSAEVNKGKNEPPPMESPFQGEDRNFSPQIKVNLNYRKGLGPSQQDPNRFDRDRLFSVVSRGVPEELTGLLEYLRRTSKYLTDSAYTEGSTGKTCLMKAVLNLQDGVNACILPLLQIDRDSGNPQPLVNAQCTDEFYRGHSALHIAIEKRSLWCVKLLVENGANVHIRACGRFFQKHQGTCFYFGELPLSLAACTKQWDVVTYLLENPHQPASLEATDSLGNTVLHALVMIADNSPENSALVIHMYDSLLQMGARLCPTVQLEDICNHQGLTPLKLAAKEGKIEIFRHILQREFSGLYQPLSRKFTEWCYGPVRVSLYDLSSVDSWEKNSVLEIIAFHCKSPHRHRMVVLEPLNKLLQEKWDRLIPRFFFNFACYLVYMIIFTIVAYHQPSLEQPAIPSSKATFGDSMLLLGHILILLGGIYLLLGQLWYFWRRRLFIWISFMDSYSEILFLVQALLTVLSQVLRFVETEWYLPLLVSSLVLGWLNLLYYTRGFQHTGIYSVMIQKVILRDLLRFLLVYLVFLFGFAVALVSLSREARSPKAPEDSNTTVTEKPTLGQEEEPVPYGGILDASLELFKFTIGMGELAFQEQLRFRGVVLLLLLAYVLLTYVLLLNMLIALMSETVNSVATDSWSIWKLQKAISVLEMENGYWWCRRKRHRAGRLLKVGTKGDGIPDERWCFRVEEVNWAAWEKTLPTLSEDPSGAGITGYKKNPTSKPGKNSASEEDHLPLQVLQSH
How it was run: (§1)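 Whole-cell voltage clamp of transiently transfected HEK293T cells co-expressing GFP, recorded 36-96 h post-transfection. Hold -60 mV; pipettes 3-7 MΩ. Bath 165 mM NaCl, 10 mM HEPES pH 7.3; pipette 140 mM KCl, 10 mM HEPES pH 7.3. Room temperature (~25 °C). IC50 from Hill fits of I/I0, the current ratio after vs before inhibitor; mean ± SEM.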

PC-3M [2] = experiment: Antimetastatic activity in human PC3M cells transfected with TRPV2 siRNA at 5 to 20 uM after 24 hrs by transwell migration assay; format: functional, cell-based
PC-3M [3] = experiment: Antimetastatic activity in human PC3M cells at 5 to 20 uM after 24 hrs by transwell migration assay; format: functional, cell-based
How it was run: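 PC-3M cells kept in RPMI 1640 with 10% FBS at 37 °C, 5% CO2.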

[4] = system: T1, Transient receptor potential cation channel subfamily V member 2 (Mus musculus), Q9WTR1 [F467S]; experiment: Antagonist activity at mouse TRPV2 F467S mutant expressed in HEK293T cells assessed as inhibition of 2-APB evoked currents at 0.3 to 3 uM by whole-cell patch clamp assay; format: cell-based; how it was run: as §1
[5] = system: T2, Transient receptor potential cation channel subfamily V member 2 (Mus musculus), Q9WTR1 [Q525A]; experiment: Antagonist activity at mouse TRPV2 Q525A mutant expressed in HEK293T cells assessed as inhibition of 2-APB evoked currents at -60 mV holding potential by whole-cell patch clamp assay; format: cell-based; how it was run: as §1
T2 sequence (whole entry): T1 sequence (whole entry) with S467F, Q525A

[6] = biological target: T3, Transient receptor potential cation channel subfamily V member 3 (Mus musculus) (UniProt Q8K424); experiment: Antagonist activity at mouse TRPV3 expressed in HEK293T cells assessed as inhibition of 2-APB evoked currents at 3 to 10 uM -60 mV holding potential by whole-cell patch clamp assay; format: cell-based; how it was run: as §1
T3 sequence (whole entry): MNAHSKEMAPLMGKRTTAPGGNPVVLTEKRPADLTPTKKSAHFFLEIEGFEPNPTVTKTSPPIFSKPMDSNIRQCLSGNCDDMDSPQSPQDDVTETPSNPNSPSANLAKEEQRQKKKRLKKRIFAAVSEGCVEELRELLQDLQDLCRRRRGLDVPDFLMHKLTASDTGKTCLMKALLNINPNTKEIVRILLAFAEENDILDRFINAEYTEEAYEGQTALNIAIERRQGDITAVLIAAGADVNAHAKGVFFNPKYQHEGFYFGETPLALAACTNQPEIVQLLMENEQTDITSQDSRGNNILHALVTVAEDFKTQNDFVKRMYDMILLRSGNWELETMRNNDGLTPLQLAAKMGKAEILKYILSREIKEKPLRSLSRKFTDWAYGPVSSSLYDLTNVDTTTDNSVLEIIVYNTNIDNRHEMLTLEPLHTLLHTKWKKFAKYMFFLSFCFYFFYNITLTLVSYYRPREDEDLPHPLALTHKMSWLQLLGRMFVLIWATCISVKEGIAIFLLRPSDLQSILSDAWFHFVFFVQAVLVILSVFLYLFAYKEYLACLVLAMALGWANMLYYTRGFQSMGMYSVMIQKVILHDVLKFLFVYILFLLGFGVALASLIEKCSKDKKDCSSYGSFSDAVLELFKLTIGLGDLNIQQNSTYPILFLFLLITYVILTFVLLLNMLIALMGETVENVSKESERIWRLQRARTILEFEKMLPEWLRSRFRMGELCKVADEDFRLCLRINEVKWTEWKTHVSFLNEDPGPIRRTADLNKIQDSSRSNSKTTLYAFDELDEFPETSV

inhibition [1]: inactive
inhibition [4]: inactive
inhibition [5]: inactive
inhibition [6]: inactive
SMILES: CCCN(C)c1cc(C(F)(F)F)nc(SCCC(=O)NCc2ccco2)n1
Activity (PC-3M [2]): inactive
Activity (PC-3M [3]): Active
